Calls of active or inactive are those of the source. The calls are words filed in the database; no cut-off is given here.
Key:
[1] = biological target: T1, NAD-dependent protein deacetylase sirtuin-1 (Homo sapiens) (UniProt Q96EB6); test: Binding affinity to His6-tagged SIRT1 (unknown origin) expressed in Escherichia coli BL21 (DE3) assessed as thermal stability at 90 uM using H3K18Ac as substrate incubated for 20 mins in presence of NAD+ by GloMelt thermal shift assay
T1 sequence (whole entry): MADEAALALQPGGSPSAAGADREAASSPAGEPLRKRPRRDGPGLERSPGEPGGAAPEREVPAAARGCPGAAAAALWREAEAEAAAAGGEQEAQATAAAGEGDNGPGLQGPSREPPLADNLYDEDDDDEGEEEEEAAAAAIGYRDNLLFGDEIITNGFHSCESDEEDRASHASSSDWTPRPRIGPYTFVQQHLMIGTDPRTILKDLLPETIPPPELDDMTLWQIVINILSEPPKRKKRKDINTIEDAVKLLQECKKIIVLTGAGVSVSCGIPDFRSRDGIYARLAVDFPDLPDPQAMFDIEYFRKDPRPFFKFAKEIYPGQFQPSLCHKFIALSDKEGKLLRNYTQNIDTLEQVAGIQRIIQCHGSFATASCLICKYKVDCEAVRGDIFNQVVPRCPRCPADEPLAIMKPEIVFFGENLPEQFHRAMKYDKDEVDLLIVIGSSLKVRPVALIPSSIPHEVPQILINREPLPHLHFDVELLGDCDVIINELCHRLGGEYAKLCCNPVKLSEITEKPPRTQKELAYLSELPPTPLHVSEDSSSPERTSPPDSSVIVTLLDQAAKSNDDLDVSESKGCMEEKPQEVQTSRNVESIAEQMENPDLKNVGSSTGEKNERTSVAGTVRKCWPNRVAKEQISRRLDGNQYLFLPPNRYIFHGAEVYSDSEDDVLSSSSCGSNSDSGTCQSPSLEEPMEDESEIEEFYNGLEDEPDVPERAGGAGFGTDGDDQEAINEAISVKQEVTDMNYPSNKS
How it was run: (§1)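 SirT1 or SirT3 at 8 µM with 1 mM NAD⁺ and 0.25 mM H3K18ac; SirT2 at 16 µM with 1 mM NAD⁺ and 0.5 mM H4K16ac. Compound 90 µM, 20 min RT before dye addition and melting; ΔTm from melting curves.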

[2] = biological target: T2, NAD-dependent protein deacetylase sirtuin-2 (Homo sapiens) (UniProt Q8IXJ6); test: Binding affinity to His6-tagged/TEV fused SIRT2 (unknown origin) expressed in Escherichia coli BL21 (DE3) assessed as thermal stability at 90 uM using H4K16Ac as substrate incubated for 20 mins in presence of NAD+ by GloMelt thermal shift assay; how it was run: as §1
T2 sequence (whole entry): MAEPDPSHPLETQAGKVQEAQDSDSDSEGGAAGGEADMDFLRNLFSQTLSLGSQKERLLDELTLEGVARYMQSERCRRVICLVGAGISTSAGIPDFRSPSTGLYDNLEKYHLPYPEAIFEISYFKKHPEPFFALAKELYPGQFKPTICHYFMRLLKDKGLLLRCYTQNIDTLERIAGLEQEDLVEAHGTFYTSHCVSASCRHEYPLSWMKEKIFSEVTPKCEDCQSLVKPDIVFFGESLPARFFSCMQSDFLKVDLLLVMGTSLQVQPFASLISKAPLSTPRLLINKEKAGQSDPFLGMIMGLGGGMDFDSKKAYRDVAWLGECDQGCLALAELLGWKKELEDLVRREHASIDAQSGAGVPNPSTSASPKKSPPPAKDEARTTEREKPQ

[3] = biological target: T3, NAD-dependent protein deacetylase sirtuin-3, mitochondrial (Homo sapiens) (UniProt Q9NTG7); test: Binding affinity to His6-tagged/TEV fused SIRT3 (unknown origin) expressed in Escherichia coli BL21 (DE3) assessed as thermal stability at 90 uM using H3K18Ac as substrate incubated for 20 mins in presence of NAD+ by GloMelt thermal shift assay; how it was run: as §1
T3 sequence (whole entry): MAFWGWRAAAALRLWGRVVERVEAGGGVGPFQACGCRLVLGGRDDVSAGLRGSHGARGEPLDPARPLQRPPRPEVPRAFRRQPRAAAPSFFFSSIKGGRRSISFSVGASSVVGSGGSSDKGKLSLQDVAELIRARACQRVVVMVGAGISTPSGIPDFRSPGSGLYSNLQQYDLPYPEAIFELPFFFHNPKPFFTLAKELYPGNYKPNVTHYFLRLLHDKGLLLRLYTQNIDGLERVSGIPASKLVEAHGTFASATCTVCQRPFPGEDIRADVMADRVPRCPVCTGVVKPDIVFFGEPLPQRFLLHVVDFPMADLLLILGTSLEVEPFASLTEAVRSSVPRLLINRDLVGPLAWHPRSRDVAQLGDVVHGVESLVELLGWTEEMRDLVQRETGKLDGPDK

[4] = biological target: T1, NAD-dependent protein deacetylase sirtuin-1 (Homo sapiens); test: Inhibition of His6-tagged SIRT1 (unknown origin) expressed in Escherichia coli BL21 (DE3) at 1 uM using Fluor-de-Lys-Ac-Gly-Gly-Lys(ac)-AMC peptide as substrate incubated for 5 mins by fluorescence assay
How it was run: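 Conditions as the FLucK529ac deacetylase assay (100 nM SirT1, sirtuin buffer 2) but with 10 µM Ac-Gly-Gly-Lys(ac)-AMC substrate and inhibitors at 1 µM. Stopped with equal volume 2× trypsin (0.1 mg/mL); released coumarin read after 5 min RT, ex 355/em 460 nm.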

[5] = biological target: T1, NAD-dependent protein deacetylase sirtuin-1 (Homo sapiens); test: Inhibition of His6-tagged SIRT1 (unknown origin) expressed in Escherichia coli BL21 (DE3) deacetylation activity incubated for 30 mins in presence of NAD+; details: dose 0.04-10 µM
[6] = biological target: T1, NAD-dependent protein deacetylase sirtuin-1 (Homo sapiens); test: Binding affinity to His6-tagged SIRT1 (unknown origin) expressed in Escherichia coli BL21 (DE3) assessed as increase in thermal stability at 0.1 mM and 41.5 degreeC using H3K18Ac peptide as substrate incubated for 10 mins in presence of NAD+ by SYPRO orange thermal shift assay

Activity [1]	Activity [2]	Activity [3]	inhibition [4]	inhibition [5]	Activity [6]	Structure (SMILES)
Active	inactive	inactive	–	–	–	N#Cc1ccccc1CN1CC(C(N)=O)Oc2ccccc21 (stereo in doubt; 4.27)
Active	inactive	inactive	inactive	Dose-Dependent Effect	Active	NC(=O)C1CN(Cc2ccc3nonc3c2)c2ccccc2O1 (stereo unspecified)
–	–	–	–	Dose-Dependent Effect	Active	NC(=O)C1CCCc2c1[nH]c1ccc(Cl)cc21 (stereo unspecified)

Reference: ChEMBL document CHEMBL4834428
